M1 ag = M1 muscarinic receptor agonists, primary screen, CHO-M1 cells, Fluo-4 calcium, agonist mode | Muscarinic acetylcholine receptor M1 | Fluo-4 calcium fluorescence; active compounds read high | B-score at 10 µM | hit rate 3% among 64,000;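 active = fluorescence rise, raw or as B-score row- and column-corrected plate score, outside the 99.7% band of its plate's samples, either direction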
D1 allo mod = D1 CRE-luciferase signal change, two-sided – cell-based, HEK293 D1, dopamine EC30, D1 allosteric modulator project, primary screen. D(1A) dopamine receptor (Homo sapiens), P21728. dopamine EC30 potentiation; actives deviate in either direction. B-score at 10 µM. hit rate 5.9% among 58,000;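 active = luminescence count or its row- and column-corrected plate score outside the 99.7% band of the plate's sample wells, on either side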
DAT uptake mod = changed hDAT dopamine uptake under cocaine IC80, either direction, primary screen, cocaine antagonist project, cell-based, LLC-PK1 hDAT, [14C]-dopamine uptake, MLSMR | Sodium-dependent dopamine transporter (Homo sapiens), Q01959 | LLC-PK1 hDAT cells, [14C]-dopamine uptake with cocaine IC80; actives deviate in either direction | B-score at 10 µM | hit rate 1.3% among 110,000 | AID 449768, 2010;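 active = Z score or B-score, a plate-position-corrected score, falls beyond the plate's 99.7% confidence bounds, in either direction; inactive = both scores lie inside the 99.7% bounds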;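 note: scored against the spread of the other compound wells on the same plate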
Target sequence (Q01959 whole entry, looked up): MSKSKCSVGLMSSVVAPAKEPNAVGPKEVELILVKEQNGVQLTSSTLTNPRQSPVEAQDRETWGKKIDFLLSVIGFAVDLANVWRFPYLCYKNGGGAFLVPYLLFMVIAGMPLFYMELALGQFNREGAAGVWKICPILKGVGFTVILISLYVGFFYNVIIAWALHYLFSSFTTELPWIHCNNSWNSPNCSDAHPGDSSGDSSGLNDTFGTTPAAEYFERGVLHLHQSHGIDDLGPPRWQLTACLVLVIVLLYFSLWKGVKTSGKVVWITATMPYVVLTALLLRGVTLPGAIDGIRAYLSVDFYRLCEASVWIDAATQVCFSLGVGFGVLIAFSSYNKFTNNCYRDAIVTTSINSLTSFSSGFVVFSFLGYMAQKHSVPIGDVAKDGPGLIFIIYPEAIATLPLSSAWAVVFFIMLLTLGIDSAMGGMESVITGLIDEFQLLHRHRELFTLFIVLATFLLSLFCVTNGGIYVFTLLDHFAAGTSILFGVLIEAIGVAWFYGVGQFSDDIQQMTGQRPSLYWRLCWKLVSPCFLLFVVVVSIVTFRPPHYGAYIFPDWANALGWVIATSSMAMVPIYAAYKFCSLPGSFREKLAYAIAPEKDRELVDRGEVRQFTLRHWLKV
M1 antag = antagonists of rat M1 muscarinic receptor; hit rate 3.4% among 64,000; B-score at 10 µM; Muscarinic acetylcholine receptor M1 (Rattus norvegicus), P08482; CHO-M1 cells, Fluo-4 calcium, ACh EC80 antagonist mode; active compounds read low;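 active = calcium fluorescence response, raw or row-and-column corrected B-score, differing from the plate sample mean either way at a set confidence level, mostly lower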
HEK293 NFkB inh = inhibitors of PMA/ionomycin-induced NF-kB reporter, primary screen, antigen receptor NF-kB inhibitor project, cell-based, HEK-293 luciferase reporter, luminescence. HEK-293 NF-kB luciferase reporter. AID 465, 2006. hit rate 0.21% among 62,000. inhibition, % at 3 µM;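 active = inhibition above the mean of all tested compounds plus 3 SD, cut at about 40% in these data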;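 note: 0% = stimulated DMSO wells and 100% = 10 µM reference inhibitor 5653914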
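Material: HEK-293 cells with stable firefly luciferase reporter driven by four HIV NF-kB elements / Also added: PMA plus ionomycin mix as NF-kB-activating stimulus / Compound dosing: 3 µM once, 0.30% DMSO / Times: 1 h pretreatment, 16 h stimulation, 37 °C / Signal: luminescence / Evaluation: per-plate % inhibition versus controls / Benchmarks: DMSO and 10 µM reference inhibitor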
BAP1 block = inhibitors of BAP1 deubiquitinase, primary screen, biochemical, Ub-AMC fluorescence, kinetic | Ubiquitin carboxyl-terminal hydrolase BAP1 (Homo sapiens), Q92560 | recombinant BAP1, Ub-AMC hydrolysis fluorescence kinetic; active compounds read low | calls only at 20 µM | hit rate 0.48% among 72,000 | AID 436, 2006;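 active = activity remaining at or below 50% of control, provided the compound also passes the data quality filters; inactive = the rest, including low values that fail the filters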;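 note: 100% = DMSO wells rate and 0% = substrate alone blank rate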
M1 ag confirm = rat M1 muscarinic receptor agonists, confirmation, CHO-M1 cells, Fluo-4 calcium, duplicate retest; shares compounds with M1 ag; Fluo-4 calcium fluorescence, agonist mode; actives lie on both sides; fluorescence change (max-min) at 10 µM; hit rate 19% among 1,700;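 active = fluorescence change differs from the solvent-only DMSO control mean at a set confidence level in both duplicate runs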;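 note: an EC20 dose of acetylcholine follows compound addition during the same imaging run; raw fluorescence intensity difference in instrument units with no normalization to controls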
M4 ag counter = agonist activity at rat M4 receptor, confirmation, counter-screen for M1 allosteric modulator project, cell-based, agonist mode | shares compounds with M1 ag | CHO M4/Gqi5 cells, Fluo-4 calcium fluorescence; actives lie on both sides | fluorescence change (max-min) at 10 µM | hit rate 9% among 1,700;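 active = fluorescence change differing from the plate's solvent-only control wells at 99.7% confidence in both duplicates, whether higher or lower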
M1 antag confirm = rat M1 muscarinic receptor antagonists, confirmation, CHO cells, Fluo-4 calcium, duplicate; hit rate 43% among 1,700; calcium response (max-min fluorescence) at 10 µM; shares compounds with M1 antag; ACh EC80 antagonism; active compounds read low;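 active = calcium response below the same-plate mean of wells given acetylcholine alone at its 80%-effect dose, minus 3 SD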;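 note: raw fluorescence intensity difference in arbitrary instrument units and not normalized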
mGluR4 antag = human mGluR4 response to M1 antagonist hits, M1 allosteric modulator project, cell-based, antagonist mode, secondary assay 1. shares compounds with M1 antag. CHO-mGluR4 calcium flux, Fluo-4 fluorescence, glutamate EC80; active compounds read low. fluorescence response (max-min) at 10 µM. hit rate 0.9% among 1,700. AID 678, 2007;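 active = fluorescence response below the plate's average for near-maximal glutamate wells, less 3 SD of those wells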;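 note: raw unnormalized fluorescence span taken in the window right after glutamate addition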
D1 mod confirm = D1 receptor positive allosteric modulators, retest, confirmation, cell-based, HEK293 D1, CRE-luciferase, duplicate. shares compounds with D1 allo mod. dopamine EC30 potentiation; active compounds read high. luminescence at 10 µM. hit rate 88% among 2,200. AID 642, 2007;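 active = luminescence in either of two replicates above the same-plate mean plus 3 SD of the low-dose dopamine control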
D1 ag no DA = D1 receptor agonism without dopamine, confirmation, mechanism study for D1 allosteric modulator project, cell-based, HEK293 D1, CRE-luciferase, secondary assay 1 | luminescence at 10 µM | luminescence, no dopamine; active compounds read high | AID 646, 2007 | hit rate 0.8% among 1,900 | shares compounds with D1 allo mod; in the data active = luminescence above about 3900
Isoprot counter = counter-screen for D1 modulators: isoproterenol response in HEK293 cells | shares compounds with D1 allo mod | calls only at 10 µM | hit rate 63% among 2,200 | HEK293 D1 CRE-luciferase, isoproterenol EC30 counter-screen;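 active = luminescence in either replicate above plate mean of wells with a partly effective reference agonist dose plus 3 SD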;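 note: isoproterenol raises cAMP through native beta-adrenoceptor Gs so signal bypasses D1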
Numbers without * were called inactive; i = inactive; . = no result given; + = active, no number. Compounds with a hit are over-represented: about 7.2% of the library has one in this group of screens.

SMILES | M1 ag | D1 allo mod | DAT uptake mod | M1 antag | HEK293 NFkB inh | BAP1 block | M1 antag confirm | mGluR4 antag | others
CC(=O)Oc1ccc(C(=O)Nc2ccc(Cl)cc2C(=O)c2ccccc2)cc1 | . | . | . | . | . | i | . | .
O=c1[nH]c(=O)n(CCc2ccc(F)cc2)c(O)c1C=NCCCn1ccnc1 | -0.69 | 0.1 | 0.15 | 0.25 | 11 | i | . | .
Nc1ccccc1C(=O)OC1CSC1 | 0.24 | 0.21 | -0.48 | -6.2* | 0 | i | 668 | 241
c1cc2n(c1)-c1c(ccc3c1OCO3)CNC2c1ccc2c(c1)OCO2 (configuration not stated) | -1.7 | 0.068 | 0.12 | -10* | 21 | i | 305* | 242
O=[N+]([O-])c1ccc(NCCCN2CCOCC2)c2cccnc12 | . | . | . | . | . | i | . | .
COc1ccccc1-n1c(C=Cc2ccccc2[N+](=O)[O-])nc2ccccc2c1=O | . | . | . | . | . | i | . | .
CC1CN(c2ccc([N+](=O)[O-])cc2)CCN1 (configuration not stated) | . | . | . | . | . | i | . | .
O=C(Nc1ccc(Br)cc1C(=O)c1ccccc1Cl)c1ccc([N+](=O)[O-])cc1 | . | . | . | . | . | i | . | .
CCCCOc1ccc(CN2CCN(CCO)CC2)cc1 | -0.041 | -0.83 | -0.15 | -4.8* | 10 | i | 310* | 210
COc1cc(C(=O)OC2CC3CCC(C2)N3C)cc(OC)c1OC (configuration not stated) | . | . | . | . | . | i | . | .
O=C(Nc1ccc(Br)cc1C(=O)c1ccccc1Cl)c1ccco1 | . | . | . | . | . | i | . | .
O=C(Nc1ccc(Cl)cc1C(=O)c1ccccc1)c1ccc(Br)cc1 | . | . | . | . | . | i | . | .
NC(=O)C1(N2CCCCC2)CCN(Cc2ccccc2)CC1 | -0.22 | -0.7 | -1.4 | 0.68 | -4 | i | . | .
CN1CCC(N(C)c2ncnc3ccc(Br)cc23)CC1 | -0.34 | -4.3* | -0.14 | -0.9* | 14 | i | 516 | 244
CCCCCCOc1ccc(CN2CCN(CCO)CC2)cc1 | -0.56 | -1.7 | 1 | -5.3* | -18 | i | 366* | 306
NC(Cn1oc(=O)[nH]c1=O)C(=O)O (configuration not stated) | . | . | . | . | . | i | . | .
Cc1c(N=Cc2c(O)n(CCc3ccc(F)cc3)c(=O)[nH]c2=O)c(=O)n(-c2ccccc2)n1C | 0.9 | 0.022 | -0.39 | -4.8* | . | i | 259* | 241
CCCCOc1ccc(CN2CCN(CC)CC2)cc1 | . | . | -0.036 | . | . | . | . | .
Nc1nn[nH]n1 | . | . | . | . | . | i | . | .
CCCCn1c(O)c(C(CC)=NCc2ccc3c(c2)OCO3)c(=O)[nH]c1=O | 4.3* | 7.4* | -0.81 | -0.8 | 22 | i | . | . | M1 ag confirm=5.3;M4 ag counter=-24;D1 mod confirm=12520*;D1 ag no DA=1728;Isoprot counter=+
CCc1nc(N2CCNCC2)c(C#N)c2c1CSC(C)(C)C2 | -0.98 | . | . | -5.2* | . | i | 264* | 211
O=C(Cc1ccccc1)OCCN1CCCCC1 | 1.2 | -0.035 | -0.6 | -3.5* | 7 | i | 507* | 242
O=c1[nH]c(=O)n(Cc2ccco2)c(O)c1C=NCCCn1ccnc1 | -0.38 | -0.38 | . | -2.8* | . | i | 672 | 262
COc1ccc(Br)cc1CN1CCN(CCO)CC1 | 0.062 | -1 | 0.16 | -0.024 | -1 | i | . | .
Cc1nc2ccccc2c(=O)n1-n1cnnc1 | -0.7 | -1.3 | -1.6 | -2.7* | 1 | i | 726 | 236
SMILES | M1 ag | D1 allo mod | DAT uptake mod | M1 antag | HEK293 NFkB inh | BAP1 block | M1 antag confirm | mGluR4 antag | others
O=c1c2ccccc2nc(-c2ccccc2)n1-n1cccc1 | 0.97 | 2.2 | 0.2 | -2* | 9 | i | 632 | 249
Nc1ccccc1C(=O)c1ccccc1 | 0.13 | 0.0056 | -0.61 | 0.16 | 6 | i | . | .
COc1cc(Br)cc(CN2CCN(C)CC2)c1O | -0.82 | -0.99 | 0.9 | -3.9* | 12 | i | 378* | 278
O=C(Nc1ccc(Br)cc1C(=O)c1ccccc1)c1ccc(S(=O)(=O)N2CCOCC2)cc1 | . | . | . | . | . | i | . | .
Oc1ccc(C2NCc3ccccc3-n3cccc32)cc1Cl (configuration not stated) | -1.8 | -1.9 | 0.93 | -3.5* | 15 | i | 579 | 248
Cc1ccc(C)c(N2CCNCC2)c1 | . | . | . | . | . | i | . | .
COc1ccccc1CC1/C(=N/O)C2CCN1CC2 (configuration not stated) | 0.0037 | -2.4 | -0.93 | -2.6* | 4 | i | 540 | 245
CC1(C)CN=C(NCc2ccccc2Cl)S1 | 1 | . | 0.87 | -5.1* | 8 | i | 350* | 193
COc1ccc(C2NCc3ccc4c(c3-n3cccc32)OCO4)cc1O (configuration not stated) | -2.3 | 0.91 | -0.025 | -2.2* | 26 | i | 108* | 232
CC(C)c1cccc(C(C)C)c1OCCn1ccnc1 | 0.038 | 1.6 | -0.43 | -2* | 15 | i | 416* | 238

Compound activity: PubChem, several laboratories
